Source: PubChem BioAssay
T cruzi repl: T. cruzi replication inhibition | T. cruzi beta-gal in NIH3T3, luminescence, 90 h | inhibition, % (test concentration not listed) | AID 1885 | 1.4% of 300,000 active;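 active = mean inhibition across valid replicates above about 55%, limit read from the data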;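 note: signal also drops with host cell toxicity which is not excluded here; higher percent means less beta-gal luminescence so fewer parasites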
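assay system = mouse NIH/3T3 fibroblasts infected with β-gal-expressing T. cruzi Tulahuen C4 | input = 5,000 NIH/3T3 host cells per well | buffer or medium = DMEM plus 2% FBS | timing = 3 h host attachment, then at least 90 h co-culture | measured by = GalScreen luminescence, 60 min | evaluation = luminescence reflecting intracellular parasite burden, expressed as percent inhibition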
PolyA inh: inhibitors of polyadenylation in S. cerevisiae; S. cerevisiae SKY197-pL101 polyadenylation reporter, beta-gal luminescence; efflux-impaired pdr1/pdr3 knockout yeast; score 100 = 6 SD above DMSO; activity score, % at 12 µM; 0.02% of 300,000 active;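 active = lowest replicate activity score at least 50, where 100 means six control SD above control mean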;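 note: yeast exposed to compound for 9 h at 30 °C; higher score means more reporter readthrough which indicates perturbed polyadenylation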
NALP1 yeast inh: inhibitors of NALP1 inflammasome in yeast | S. cerevisiae NALP1/ASC/caspase-1 growth, X-gal OD620, 72 h | inhibition, % at 10 µM | 0.61% of 280,000 active | AID 2071; in the data active = inhibition mostly above about 24%, no sharp cut-off; inactive = mostly below about 32%
NLRP3 yeast inh: inhibitors of NALP3 inflammasome in yeast; Yeast reconstituted NLRP3/ASC/caspase-1, beta-gal luminescence, 24 h; inhibition, % at 10 µM; 0.39% of 330,000 active; AID 2825;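 active = inhibition of 50% or more; inactive = inhibition below 50%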
Calb FLC: affects C. albicans growth with fluconazole | 0.57% of 300,000 active | C. albicans CaCi-2 + fluconazole, Alamar Blue growth, 48 h | growth inhibition, % (no concentration beside the values);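 active = growth inhibition above about 58% in most replicates, limit read from the data, passing the limit was not always enough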;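 note: all wells also contain fluconazole at 8 µg/ml as a sub-toxic cotreatment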
L major viab: Leishmania major promastigote growth inhibition. Leishmania major promastigotes, resazurin fluorescence viability. inhibition, % at 10 µM. 9% of 200,000 active; in the data active = inhibition above about 50%;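 note: promastigotes grown with compound for 44 hours at 28 °C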
Numbers stand for hits. The full list was thinned out, with hits kept by preference.

For N=c1c2ccccc2nnn1-c1ccc(C(F)(F)F)cc1 the results were T cruzi repl inactive, PolyA inh inactive, NALP1 yeast inh inactive, NLRP3 yeast inh inactive, Calb FLC inactive and L major viab inactive.
Cc1ccc(C)c(NC(=O)CSc2ccc(-c3ccco3)nn2)c1 was read as T cruzi repl inactive, PolyA inh inactive, NALP1 yeast inh inactive, NLRP3 yeast inh inactive, Calb FLC inactive and L major viab 55.
For COC(=O)C1Cc2c([nH]c3ccccc23)C2(CCN(Cc3ccccc3)CC2)N1 (configuration not stated) the results were T cruzi repl 71, PolyA inh inactive, NALP1 yeast inh inactive, NLRP3 yeast inh inactive and Calb FLC inactive.
`O=C(C1=NN[C@@H]2C(=O)N(Cc3ccccc3)C(=O)[C@H]12)c1ccc([N+](=O)[O-])cc1` gave T cruzi repl inactive, PolyA inh inactive, NALP1 yeast inh inactive, NLRP3 yeast inh inactive and Calb FLC inactive.
For O=C(Nc1ccccc1)c1ccc(NCCc2ccccc2)c([N+](=O)[O-])c1 the results were T cruzi repl inactive, PolyA inh inactive, NALP1 yeast inh inactive, NLRP3 yeast inh inactive, Calb FLC inactive and L major viab inactive.
C/C=C/n1ccnc1CC(O)(c1ccccc1)c1ccc(C)cc1 (configuration not stated) was read as T cruzi repl inactive, PolyA inh inactive, NLRP3 yeast inh inactive and Calb FLC inactive.
`c1ccc(-c2oc3ncnc(NCCCN4CCOCC4)c3c2-c2ccccc2)cc1` gave T cruzi repl inactive, PolyA inh inactive, NALP1 yeast inh inactive, NLRP3 yeast inh inactive, Calb FLC inactive and L major viab 100.
C/C=C/c1ccc(OCCCCN2CC(C)CC(C)C2)c(OC)c1 (configuration not stated) was read as T cruzi repl 55, PolyA inh inactive, NALP1 yeast inh inactive, NLRP3 yeast inh inactive, Calb FLC inactive and L major viab inactive.
Cc1ccc(CC2(O)CC(C)N(C)CC2C)c(C)c1 (configuration not stated) was read as T cruzi repl inactive, PolyA inh inactive, NALP1 yeast inh inactive, NLRP3 yeast inh inactive, Calb FLC inactive and L major viab 69.
`Cc1ccccc1OCC(=O)N1N=C(c2cccnc2)CC1(O)C(F)(F)F` (configuration not stated) gave T cruzi repl inactive, PolyA inh inactive, NALP1 yeast inh inactive, NLRP3 yeast inh inactive, Calb FLC inactive and L major viab 50.5.
Screening COc1ccccc1NS(=O)(=O)c1cc(NC(=O)c2sccc2C)ccc1N1CCOCC1 returned T cruzi repl inactive, PolyA inh inactive, NLRP3 yeast inh inactive and Calb FLC inactive.
`CCCC1=[N+](CC(=O)c2ccccc2)CCn2c(C)ccc21` gave T cruzi repl inactive, PolyA inh inactive, NALP1 yeast inh inactive, NLRP3 yeast inh inactive, Calb FLC inconclusive and L major viab 90.
For COc1ccc(-c2nc(-c3ccncc3)no2)cc1OC the results were T cruzi repl inactive, PolyA inh inactive, NALP1 yeast inh inactive, NLRP3 yeast inh inactive, Calb FLC 102 and L major viab inactive.
Screening O=C(NCc1ccco1)C(=O)NCC1OCCN1S(=O)(=O)c1cc(F)ccc1F (configuration not stated) returned T cruzi repl inactive, PolyA inh inactive, NLRP3 yeast inh inactive and Calb FLC inactive.
`O=C(NNC(=O)c1ccccc1Cl)c1cccs1` gave T cruzi repl inactive, PolyA inh inactive, NALP1 yeast inh inactive, NLRP3 yeast inh inactive, Calb FLC inactive and L major viab inactive.
For c1ccc(Cn2nnnc2C(c2ccncc2)N2CCOCC2)cc1 (configuration not stated) the results were T cruzi repl inactive, PolyA inh inactive, NALP1 yeast inh inactive, NLRP3 yeast inh inactive, Calb FLC inactive and L major viab inactive.
CCOC(=O)c1ccccc1NC(=O)CSc1nc(N)cc(N)n1 was read as T cruzi repl inactive, PolyA inh inactive, NALP1 yeast inh inactive, NLRP3 yeast inh inactive, Calb FLC inactive and L major viab inactive.
CCCOC(=O)C1=C(C)NC2=C(C(=O)CC(C)(C)C2)C1c1cccnc1 (configuration not stated) was read as T cruzi repl inactive, PolyA inh inactive, NALP1 yeast inh inactive, NLRP3 yeast inh inactive, Calb FLC inactive and L major viab 90.
Screening COc1ccc(N2CCC(CNC(=S)Nc3cccc(OC)c3)C2)cc1 (configuration not stated) returned T cruzi repl inactive, PolyA inh inactive, NALP1 yeast inh inactive, NLRP3 yeast inh inactive, Calb FLC inactive and L major viab 60.
Screening COc1ccc(C(CC(=O)Nc2ccccc2OC)n2cccc2)cc1 (configuration not stated) returned T cruzi repl inactive, PolyA inh inactive, NALP1 yeast inh inactive, NLRP3 yeast inh inactive, Calb FLC inactive and L major viab 54.
For Cc1cc(C)nc(NC(N)=NCCc2c[nH]c3ccccc23)n1 the results were T cruzi repl inactive, PolyA inh inactive, NALP1 yeast inh inactive, NLRP3 yeast inh inactive, Calb FLC inactive and L major viab 78.2.
Screening CCOC(=O)c1cc(-c2ccc(F)cc2)n(CCC(=O)NC2CCN(Cc3ccccc3)CC2)c1C returned T cruzi repl 78, PolyA inh inactive, NALP1 yeast inh inactive, NLRP3 yeast inh inactive, Calb FLC inactive and L major viab 80.
O=C(NCCCn1ccnc1)/C(=C\c1cccs1)NC(=O)c1ccco1 was read as T cruzi repl inactive, PolyA inh inactive, NALP1 yeast inh inactive, NLRP3 yeast inh inactive, Calb FLC inactive and L major viab 56.
Cc1cc(C)c(C)c(S(=O)(=O)ON2C(=O)c3ccccc3C2=O)c1C was read as T cruzi repl inactive, PolyA inh inactive, NALP1 yeast inh inactive, NLRP3 yeast inh inactive, Calb FLC 101.2 and L major viab inactive.
For FC(F)(F)c1ccccc1NC(=S)NC1CCN(Cc2ccccc2)CC1 the results were T cruzi repl inactive, PolyA inh inactive, NALP1 yeast inh inactive, NLRP3 yeast inh inactive, Calb FLC inactive and L major viab 76.
For Cc1ccc(NC(=O)C(Nc2ccccc2)c2ccccc2)cc1 (configuration not stated) the results were T cruzi repl inactive, PolyA inh inactive, NLRP3 yeast inh inactive, Calb FLC inactive and L major viab 88.0.
`CC(C)Oc1ccc(CNCC2(O)CCOC(C)(C)C2)cc1` (configuration not stated) gave T cruzi repl inactive, PolyA inh inactive, NALP1 yeast inh inactive, NLRP3 yeast inh inactive, Calb FLC inactive and L major viab inactive.
COc1cccc(C(c2nnnn2CCc2ccccc2)N2CCN(c3ccccc3)CC2)c1OC (configuration not stated) was read as T cruzi repl inactive, PolyA inh inactive, NALP1 yeast inh inactive, NLRP3 yeast inh inactive, Calb FLC inactive and L major viab 55.
Cc1oc(C)c(S(=O)(=O)NCc2cccs2)c1C(=O)O was read as T cruzi repl inactive, PolyA inh inactive, NALP1 yeast inh inactive, NLRP3 yeast inh inactive and Calb FLC inactive.
